Columns and labels:
[1] = In vitro inhibition of […] induced TNF-alpha production in human whole blood (HWB); format: functional, tissue-based
[2] = system: Canis familiaris; assay: Range of plasma concentration measured between 2 and 30 min in dogs after intravenous bolus dosing at 10 mg/kg; format: functional, organism-based; parameters: dose 10 mg/kg; details: Canis lupus familiaris
Method in brief: (§1)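 Anesthetized mongrel dogs, iv bolus (2–5 min) in 60–80% PEG-200; plasma drug levels measured by HPLC between 2 and 30 min after dosing, reported as range (±0.2 µM); data from n ≥ 2 dogs.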

[3] = In vitro inhibitory activity was determined against human whole blood; format: functional
[4] = Ratio of lowest plasma concentration to measured over 30 min interval to 50% inhibition of LPS-induced TNF alpha production in human whole blood; format: functional
[5] = target: Voltage-gated inwardly rectifying potassium channel KCNH2 (Homo sapiens, UniProt Q12809)
[6] = target: 3',5'-cyclic-AMP phosphodiesterase 4A (Homo sapiens, UniProt P27815); assay: In vitro inhibitory activity was determined against human Phosphodiesterase 4 isoform using a construct representing the common region of spliced variants expressed as a GST-fusion protein in Sf 9 cells; format: cell-based
Method in brief: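 Human PDE4A, common-region construct of spliced variants expressed as GST-fusion in Sf9 cells; values mean ± SEM with n reported.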

[7] = system: Canis familiaris; assay: Change in QTc were measured at 15 and 30 min after dosing of bolus at 10 mg/kg in dogs; format: functional, Canis lupus familiaris
Method in brief: (§2)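 Chloralose-anesthetized mongrel dogs (n = 2 or 3) given iv bolus over 2–5 min as solution in 60–80% PEG-200. QTc recorded at 15 and 30 min postdose as percent change from baseline per dog; values averaged, ΔQTc taken as maximal mean percent change (range given).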

[8] = system: Canis familiaris; assay: Change in QTc were measured at 15 and 30 min after dosing of bolus at 3 mg/kg in dogs; format: functional, Canis lupus familiaris; method in brief: as §2
[9] = system: Canis familiaris; assay: Range of plasma concentration measured between 2 and 30 min in dogs after intravenous bolus dosing at 3 mg/kg; format: functional, organism-based; parameters: dose 3 mg/kg; details: Canis lupus familiaris; method in brief: as §1

Chain of Voltage-gated inwardly rectifying potassium channel KCNH2 (Q12809 whole entry, the tested form may be a part, canonical isoform): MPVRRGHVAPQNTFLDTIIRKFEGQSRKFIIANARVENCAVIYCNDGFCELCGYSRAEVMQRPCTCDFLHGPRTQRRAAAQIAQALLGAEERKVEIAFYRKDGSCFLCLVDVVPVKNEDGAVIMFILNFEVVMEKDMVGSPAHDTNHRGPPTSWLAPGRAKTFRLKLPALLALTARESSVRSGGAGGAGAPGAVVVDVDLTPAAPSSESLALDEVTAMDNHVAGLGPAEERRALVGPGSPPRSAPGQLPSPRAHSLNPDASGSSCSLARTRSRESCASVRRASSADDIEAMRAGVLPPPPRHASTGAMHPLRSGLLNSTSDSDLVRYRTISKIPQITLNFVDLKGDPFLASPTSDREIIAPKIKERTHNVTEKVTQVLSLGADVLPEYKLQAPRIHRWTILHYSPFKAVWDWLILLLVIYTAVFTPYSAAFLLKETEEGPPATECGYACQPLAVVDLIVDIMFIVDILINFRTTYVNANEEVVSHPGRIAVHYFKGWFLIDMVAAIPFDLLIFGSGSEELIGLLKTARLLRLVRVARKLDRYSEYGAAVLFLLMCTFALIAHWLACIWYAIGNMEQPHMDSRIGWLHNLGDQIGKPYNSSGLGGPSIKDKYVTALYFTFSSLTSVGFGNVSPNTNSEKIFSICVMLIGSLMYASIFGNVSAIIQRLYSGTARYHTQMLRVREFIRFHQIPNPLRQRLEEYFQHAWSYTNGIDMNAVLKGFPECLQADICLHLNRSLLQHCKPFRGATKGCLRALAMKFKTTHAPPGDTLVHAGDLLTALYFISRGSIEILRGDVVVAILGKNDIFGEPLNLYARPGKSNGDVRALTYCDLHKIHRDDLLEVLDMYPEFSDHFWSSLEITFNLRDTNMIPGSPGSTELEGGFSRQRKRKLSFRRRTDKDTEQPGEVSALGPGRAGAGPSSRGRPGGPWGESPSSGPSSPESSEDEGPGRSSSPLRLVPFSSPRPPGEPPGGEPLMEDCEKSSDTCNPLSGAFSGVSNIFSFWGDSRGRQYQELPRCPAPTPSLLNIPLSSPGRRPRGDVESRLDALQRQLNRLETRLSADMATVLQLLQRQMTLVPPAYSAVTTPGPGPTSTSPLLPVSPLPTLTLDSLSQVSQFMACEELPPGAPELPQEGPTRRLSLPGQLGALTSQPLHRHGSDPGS
Chain of 3',5'-cyclic-AMP phosphodiesterase 4A (P27815 whole entry, looked up, stated change not applied, the tested form may be a part, canonical isoform): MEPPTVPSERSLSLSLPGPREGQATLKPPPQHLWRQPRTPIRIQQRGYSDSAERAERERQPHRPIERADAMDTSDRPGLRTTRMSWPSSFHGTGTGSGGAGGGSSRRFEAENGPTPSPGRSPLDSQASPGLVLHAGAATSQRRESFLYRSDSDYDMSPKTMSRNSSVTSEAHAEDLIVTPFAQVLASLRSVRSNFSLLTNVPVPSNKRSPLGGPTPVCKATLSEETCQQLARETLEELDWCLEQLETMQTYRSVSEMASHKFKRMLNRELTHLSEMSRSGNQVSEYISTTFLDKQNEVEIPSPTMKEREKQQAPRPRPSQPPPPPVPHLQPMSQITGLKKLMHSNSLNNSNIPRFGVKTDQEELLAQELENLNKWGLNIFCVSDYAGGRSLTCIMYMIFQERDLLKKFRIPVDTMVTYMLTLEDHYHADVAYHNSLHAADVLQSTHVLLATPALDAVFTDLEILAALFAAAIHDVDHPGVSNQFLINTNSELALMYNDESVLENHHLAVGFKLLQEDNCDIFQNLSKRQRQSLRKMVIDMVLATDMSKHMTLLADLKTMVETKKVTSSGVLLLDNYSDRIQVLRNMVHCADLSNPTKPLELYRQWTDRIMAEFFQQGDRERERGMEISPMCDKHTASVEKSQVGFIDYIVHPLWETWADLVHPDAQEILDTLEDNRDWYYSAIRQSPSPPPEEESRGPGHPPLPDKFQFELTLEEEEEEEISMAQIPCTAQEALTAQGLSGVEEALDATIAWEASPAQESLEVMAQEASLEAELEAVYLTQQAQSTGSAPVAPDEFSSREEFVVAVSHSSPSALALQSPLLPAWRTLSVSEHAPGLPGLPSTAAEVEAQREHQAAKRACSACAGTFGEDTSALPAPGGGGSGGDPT

Row | IC50 ([1]; Homo sapiens, Blood) | IC50 [6] | IC50 [1] | SMILES | Ki [5] | also measured
1 | 90 nM | 0.5 nM |  | CC(C)(O)c1ncc(C(Cc2cc[n+]([O-])cc2)c2ccc(OC(F)F)c(OC3CCC3)c2)s1 (stereo unspecified) | 58400 nM | Plasma concentration [2]: 10 µM; IC50 [3]: 100 nM; Ratio plasma concentration/IC50 [4]: 40; Change [7]: 2.9%
2 | 160 nM | 2.1 nM |  | CC(O)(c1ccccc1)c1ccc(C(Cc2cc[n+]([O-])cc2)c2ccc(OC(F)F)c(OC(F)F)c2)cn1 (stereo unspecified) | 1180 nM | IC50 [3]: 160 nM; Ratio plasma concentration/IC50 [4]: 12.5; Change [8]: 8.9%; Plasma concentration [9]: 5 µM
3 | 120 nM | 1 nM |  | CC(C)(O)c1ccc(C(Cc2cc[n+]([O-])cc2)c2ccc(OC(F)F)c(OC3CCC3)c2)cn1 (stereo unspecified) | 25000 nM | 
4 | 260 nM | 1.6 nM |  | CC(C)(O)c1ccc(C(Cc2cc[n+]([O-])cc2)c2ccc(OC(F)F)c(OC3CCC3)c2)cc1 (racemic) | 22400 nM | 
5 |  | 2.1 nM | 200 nM | CC(C)(O)c1ccc(C(Cc2ccc[n+]([O-])c2)c2ccc(OC(F)F)c(OC3CC3)c2)cn1 (single isomer, unassigned; (+)2d) | 42200 nM | 
6 |  | 1.2 nM | 60 nM | CC(C)(O)c1ccc(C(Cc2cc[n+]([O-])cc2)c2ccc(OC(F)F)c(OC3CC3)c2)cn1 (single isomer, unassigned; (+)) |  | 
7 |  | 334 nM | 17900 nM | CC(C)(O)c1ccc(C(Cc2ccc[n+]([O-])c2)c2ccc(OC(F)F)c(OC3CC3)c2)cn1 (single isomer, unassigned; (-)2d) | 44700 nM | 
8 |  | 55 nM | 3520 nM | CC(C)(O)c1ccc(C(Cc2cc[n+]([O-])cc2)c2ccc(OC(F)F)c(OC3CC3)c2)cn1 (single isomer, unassigned; (-)) |  | 
9 | 16200 nM | 4.3 nM |  | COc1ccc([C@H](Cc2ccncc2)c2ccccc2)cc1OC1CCCC1 [CDP840] |  | 

The next lines start with the compound.

Row | SMILES | IC50 ([1]; Homo sapiens, Blood) | IC50 [6] | IC50 [1] | Ki [5] | also measured
10 | [O-][n+]1cccc(C[C@@H](c2ccc(OC(F)F)c(OC3CC3)c2)c2cnc(C(O)(C(F)(F)F)C(F)(F)F)s2)c1 | 90 nM | 0.5 nM |  | 61400 nM | Plasma concentration [2]: 25 µM; IC50 [3]: 90 nM; Ratio plasma concentration/IC50 [4]: 211; Change [7]: 3%
11 | [O-][n+]1cccc(C[C@H](c2ccc(OC(F)F)c(OC3CC3)c2)c2cnc(C(O)(C(F)(F)F)C(F)(F)F)s2)c1 | 2640 nM | 48 nM |  | 39000 nM | 
12 | [O-][n+]1ccc(CC(c2ccc(OC(F)F)c(OC3CCC3)c2)c2cnc(C(O)(C(F)(F)F)C(F)(F)F)s2)cc1 (racemic) | 20 nM | 0.8 nM |  | 38100 nM | 
13 | [O-][n+]1ccc(CC(c2ccc(OC(F)F)c(OC3CC3)c2)c2cnc(C(O)(C(F)(F)F)C(F)(F)F)s2)cc1 (racemic) | 20 nM | 0.4 nM |  |  | 
14 | CC(C)(O)c1ccc(C(CC2=CCC(=O)N=C2)c2ccc(OC(F)F)c(OC3CC3)c2)cn1 (single isomer, unassigned; (+)) | 60 nM |  |  |  | 
15 | CC(C)(O)c1ccc(C(Cc2cc[n+]([O-])cc2)c2ccc(OC(F)F)c(OC(F)F)c2)cn1 (single isomer, unassigned; (-)) |  | 35 nM | 640 nM | 22700 nM | 
16 | CC(C)(O)c1ccc(C(Cc2cc[n+]([O-])cc2)c2ccc(OC(F)F)c(OC(F)F)c2)cn1 (stereo in doubt; 2a(+)) |  | 520 nM | 9010 nM | 25400 nM | 
17 | O=c1[nH]c2c(O)ccc(CCNCCS(=O)(=O)CCCOCCc3ccccc3)c2s1 [SIBENADET] | 18000 nM | 38 nM |  |  | 
